Laboratory results published in ChEMBL document CHEMBL2321691 (J Med Chem, 2013).
Activity calls are given as the source filed them. The calls are words filed in the database; no cut-off is given here.

Legend:
[1] = test system: HeLa; assay: Inhibition of microtubule system in human HeLa cells at 10 nM after 18 hrs by confocal microscopic analysis; format: cell-based
How it was run: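 HeLa cells grown on poly-L-lysine coverslips and treated 18 h at 10^-8 M. Washed in HPEM (pH 6.6), fixed 15 min in 4% paraformaldehyde, permeabilized with 0.5% Triton X-100. Stained with anti-α-tubulin (1:150, 1 h), then CY3 anti-mouse IgG (1:100, 1 h, 4 °C). Imaged by confocal microscopy; representative of at least three experiments.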

[2] = test system: HeLa; assay: Cell cycle arrest in human HeLa cells assessed as accumulation at G2/M phase at 10^-8 M incubated for 18 hrs by propidium iodide staining-based FACS flow cytometric analysis relative to control; format: functional
How it was run: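 HeLa cells treated 18 h at 10^-8 M, with untreated controls run in parallel. 2-4 x 10^5 cells fixed overnight in 70% ethanol at 4 °C, washed in PBS, then incubated 1 h at room temperature with 1 mg/mL RNAse A and 20 µg/mL propidium iodide. DNA content read by FACSCalibur flow cytometry; percentage of cells in G2/M. Representative of three experiments.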

[3] = test system: HT-29; assay: Cytotoxicity against human HT-29 cells assessed as growth inhibition after 72 hrs by XTT assay; format: functional, cell-based; conditions: HT-29, 72 h
How it was run: (§1)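 Cells seeded at 1.5 x 10^3 per well (A549, HeLa, HT-29) or 3 x 10^3 (HL-60) in medium with 10% heat-inactivated FBS. Compound tested from 10-5 to 10-13 M for 72 h at 37 °C, then XTT readout. […] Triplicate wells, three experiments; mean ± S.D.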

[4] = test system: A549; assay: Cytotoxicity against human A549 cells assessed as growth inhibition after 72 hrs by XTT assay; format: functional, cell-based; conditions: A549, 72 h; how it was run: as §1
[5] = test system: HeLa; assay: Cytotoxicity against human HeLa cells assessed as growth inhibition after 72 hrs by XTT assay
[6] = species on record: Bos taurus; assay: Inhibition of bovine brain tubulin polymerization at 20 uM after 30 mins by spectrophotometry
How it was run: (§2)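 Bovine brain tubulin at 1.5 mg/mL, pH 6.7, in 0.1 M MES, 1 mM EGTA, 1 mM MgCl2, 1 mM β-ME, 1.5 mM GTP with ligand. Incubated 20 °C for 30 min, then on ice 10 min. Assembly read as the A450 rise on a shift from 4 to 38 °C; inhibition is plateau minus baseline against ligand-free control. IC50 from monoexponential fits.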

[7] = Inhibition of bovine brain tubulin polymerization after 30 mins by spectrophotometry; parameters: species or system Bos taurus; how it was run: as §2
[8] = test system: HL-60; assay: Cytotoxicity against human HL60 cells assessed as growth inhibition after 72 hrs by XTT assay; format: functional, cell-based; conditions: HL-60, 72 h; how it was run: as §1
[9] = test system: HeLa; assay: Induction of apoptosis in human HeLa cells assessed as processing of procaspase-3 into the p19/p17 active form at 50 nM by Western blotting analysis; format: functional, cell-based
How it was run: (§3)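 HeLa cells given 50 nM compound for several times; untreated controls run in parallel. About 5 x 10^6 cells lysed and run on reducing SDS gels (12% for caspase-3, 8% for PARP), then blotted to nitrocellulose. Probed overnight with anti-active caspase-3 (p19/p17) or C2.10 anti-PARP (116 kDa and p85), each 1:1000. β-actin loading control; ECL detection. Three experiments.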

[10] = test system: HeLa; assay: Induction of apoptosis in human HeLa cells assessed as accumulation at sub-G0/G1 phase at 50 nM after 72 hrs by […] analysis; format: functional, cell-based
[11] = test system: HeLa; assay: Induction of apoptosis in human HeLa cells assessed as PARP cleavage at 50 nM by Western blotting analysis; format: functional, cell-based; how it was run: as §3
[12] = test system: HeLa; assay: Induction of apoptosis in human HeLa cells assessed as accumulation of DNA at sub-G0/G1 phase incubated for 24 hrs by propidium iodide staining-based FACS flow cytometric analysis relative to control; format: functional; conditions: in the assay text read “72 hrs” for “24 hrs”
How it was run: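 Apoptosis counted as percentage of HeLa cells in the sub-G0/G1 peak. Cells fixed in 70% ethanol, stained 1 h with RNAse A (1 mg/mL) and propidium iodide (20 µg/mL), then read by flow cytometry. Time-course used 5-100 nM for 18-72 h.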

[13] = test system: HeLa; assay: Induction of apoptosis in human HeLa cells at 50 nM after 72 hrs by […] analysis in presence of caspase inhibitor z-VAD-fmk relative to control; format: functional
[14] = test system: HeLa; assay: Induction of apoptosis in human HeLa cells at 50 nM after 72 hrs by […] analysis relative to control; format: functional

| inhibition [6] [%] | IC50 [7] [nM] | Structure (SMILES) | inhibition [1] | Activity [2] [%] | IC50 [3] [nM] | IC50 [4] [nM] | IC50 [5] [nM] | IC50 [8] [nM] | Activity [9] | Activity [10] | Activity [11] | Activity [12] [%] | Activity [13] [%] | Activity [14] [%] |
| --- | --- | --- | --- | --- | --- | --- | --- | --- | --- | --- | --- | --- | --- | --- |
| 90 | 4700 | COc1cc(C(=CC#N)c2ccc3c(c2)c(C#N)cn3C)cc(OC)c1OC | Active | >85 | 2.1 | 4.9 | 3.5 | 4.8 | Active | Active | Active | – | – | – |
| 100 | 1000 | COc1cc(C(C)c2ccc3c(ccn3C)c2)cc(OC)c1OC (configuration not stated) | Active | >85 | 3.8 | 6.8 | 0.64 | 0.33 | Active | Active | Active | – | – | – |
| 93 | 1200 | C=C(c1cc(OC)c(OC)c(OC)c1)c1ccc2c(c1)c(C#N)cn2C | Active | >83 | 3.9 | 8.4 | 2.9 | 1.3 | Active | Active | Active | 20 | 5 | 19.5 |
| 93 | 900 | C=C(c1cc(OC)c(OC)c(OC)c1)c1ccc2c(c1)c(C(N)=O)cn2C | Active | >85 | 0.51 | 1.8 | 0.25 | 0.11 | Active | Active | Active | – | – | – |
